Laboratory results published in ChEMBL document CHEMBL4251702, “Potential Antimicrobial Isopropanol-Conjugated Carbazole Azoles as Dual Targeting Inhibitors of Enterococcus faecalis” (ACS Med Chem Lett, 2018).
Values after ≈ are worked out from the molar mass of the structure shown. Active and inactive are the calls of the source. The rule behind the calls is not given here.

Experiments:
Staphylococcus aureus [1] = assay: Antimicrobial activity against Staphylococcus aureus after 24 hrs by two-fold serial dilution method; format: functional, organism-based
Staphylococcus aureus [2] = assay: Antimicrobial activity against methicillin-resistant Staphylococcus aureus after 24 hrs by two-fold serial dilution method; format: functional, organism-based
Enterococcus faecalis [3] = assay: Antimicrobial activity against Enterococcus faecalis after 24 hrs by two-fold serial dilution method; format: functional
Staphylococcus aureus [4] = assay: Antimicrobial activity against Staphylococcus aureus ATCC 25923 after 24 hrs by two-fold serial dilution method; format: functional, organism-based
Staphylococcus aureus [5] = assay: Antimicrobial activity against Staphylococcus aureus ATCC 29213 after 24 hrs by two-fold serial dilution method; format: functional, organism-based
Klebsiella pneumoniae [6] = assay: Antimicrobial activity against Klebsiella pneumoniae after 24 hrs by two-fold serial dilution method; format: functional, organism-based
Escherichia coli [7] = assay: Antimicrobial activity against Escherichia coli after 24 hrs by two-fold serial dilution method; format: functional, organism-based
Acinetobacter baumannii [8] = assay: Antimicrobial activity against Acinetobacter baumannii after 24 hrs by two-fold serial dilution method; format: functional, organism-based
Pseudomonas aeruginosa [9] = assay: Antimicrobial activity against Pseudomonas aeruginosa after 24 hrs by two-fold serial dilution method; format: functional, organism-based
Pseudomonas aeruginosa [10] = assay: Antimicrobial activity against Pseudomonas aeruginosa ATCC 27853 after 24 hrs by two-fold serial dilution method; format: functional
Escherichia coli [11] = assay: Antimicrobial activity against Escherichia coli ATCC 25922 after 24 hrs by two-fold serial dilution method; format: functional, organism-based
Candida parapsilosis = assay: Antifungal activity against Candida parapsilosis ATCC 22019 after 24 hrs by two-fold serial dilution method; format: functional
Aspergillus fumigatus = assay: Antifungal activity against Aspergillus fumigatus after 24 hrs by two-fold serial dilution method; format: functional
Enterococcus faecalis [12] = assay: Antimicrobial activity against Enterococcus faecalis assessed as ratio of MIC after and before […] measured at 24 hrs interval for 16 days by two-fold serial dilution method; format: functional
Enterococcus faecalis [13] = assay: Antimicrobial activity against Enterococcus faecalis after 11 passages measured at 24 hrs interval for 16 days by two-fold serial dilution method; format: functional
Enterococcus faecalis [14] = assay: Bactericidal activity against Enterococcus faecalis assessed as log reduction in bacterial colonies at 4 times MIC measured within 1 hr by time-kill assay; format: functional
Procedure, shortened: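 Viable counts of E. faecalis were expressed as log CFU/mL and followed over the first hour of exposure at 4 × MIC. A positive-control drug was run alongside.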

Enterococcus faecalis [15] = assay: Induction of membrane disruption in Enterococcus faecalis at 12 times MIC measured every 10 mins for 60 mins by propidium iodide staining based fluorescence assay; format: functional, organism-based
Procedure, shortened: (§1)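 Membrane permeabilization was tracked by propidium iodide, which enters compromised cells and fluoresces on binding DNA. Fluorescence of bacteria with compound plus PI was recorded over 60 min, against two control groups. Strains were E. faecalis and E. coli ATCC 25922.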

Escherichia coli [16] = assay: Induction of membrane disruption in Escherichia coli ATCC 25922 at 12 times MIC measured every 10 mins for 60 mins by propidium iodide staining based fluorescence assay; format: functional, organism-based; procedure, shortened: as §1
[17] = Cytotoxicity against mouse RAW264.7 cells assessed as cell viability at 128 ug/ml after 24 hrs by MTT assay relative to control; format: cell-based; details: read-out: Activity
Procedure, shortened: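 Normal mouse macrophage RAW264.7 cells were exposed to the compound up to 128 μg/mL for 24 h, and viability was read by MTT. Each bar is the mean of three parallels, with error bars of one standard deviation.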

DNA [18] = assay: Binding affinity to Enterococcus faecalis DNA assessed as DNA intercalation by UV-vis absorption spectrophotometric method; format: nucleic-acid assay
Procedure, shortened: (§2)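 Genomic DNA was isolated from drug-resistant E. faecalis strains and examined in vitro with the compound by UV–vis absorption and by neutral red fluorescence spectroscopy.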

DNA [19] = assay: Binding affinity to Enterococcus faecalis DNA assessed as DNA intercalation by neutral red dye based spectrofluorimetric method; format: nucleic-acid assay; procedure, shortened: as §2
[20] = Solubility of the compound in water; format: physicochemical; details: buffer
Staphylococcus aureus [21] = assay: Antimicrobial activity against Staphylococcus aureus after 24 hrs under pH 4 to 11 by two-fold serial dilution method; format: functional, organism-based
Staphylococcus aureus [22] = assay: Antimicrobial activity against methicillin-resistant Staphylococcus aureus after 24 hrs under pH 4 to 11 by two-fold serial dilution method; format: functional, organism-based
Enterococcus faecalis [23] = assay: Antimicrobial activity against Enterococcus faecalis after 24 hrs under pH 4 to 11 by two-fold serial dilution method; format: functional, organism-based
Staphylococcus aureus [24] = assay: Antimicrobial activity against Staphylococcus aureus ATCC 25923 after 24 hrs under pH 4 to 11 by two-fold serial dilution method; format: functional, organism-based
Staphylococcus aureus [25] = assay: Antimicrobial activity against Staphylococcus aureus ATCC 29213 after 24 hrs under pH 4 to 11 by two-fold serial dilution method; format: functional, organism-based
Klebsiella pneumoniae [26] = assay: Antimicrobial activity against Klebsiella pneumoniae after 24 hrs under pH 4 to 11 by two-fold serial dilution method; format: functional, organism-based
Escherichia coli [27] = assay: Antimicrobial activity against Escherichia coli after 24 hrs under pH 4 to 11 by two-fold serial dilution method; format: functional, organism-based
Acinetobacter baumannii [28] = assay: Antimicrobial activity against Acinetobacter baumannii after 24 hrs under pH 4 to 11 by two-fold serial dilution method; format: functional, organism-based
Pseudomonas aeruginosa [29] = assay: Antimicrobial activity against Pseudomonas aeruginosa after 24 hrs under pH 4 to 11 by two-fold serial dilution method; format: functional, organism-based
Pseudomonas aeruginosa [30] = assay: Antimicrobial activity against Pseudomonas aeruginosa ATCC 27853 after 24 hrs under pH 4 to 11 by two-fold serial dilution method; format: functional, organism-based
Escherichia coli [31] = assay: Antimicrobial activity against Escherichia coli ATCC 25922 after 24 hrs under pH 4 to 11 by two-fold serial dilution method; format: functional, organism-based

SMILES | Activity (Staphylococcus aureus [1]) | Activity (Staphylococcus aureus [2]) | Activity (Enterococcus faecalis [3]) | Activity (Staphylococcus aureus [4]) | Activity (Staphylococcus aureus [5]) | Activity (Klebsiella pneumoniae [6]) | Activity (Escherichia coli [7]) | Activity (Acinetobacter baumannii [8]) | Activity (Pseudomonas aeruginosa [9]) | Activity (Pseudomonas aeruginosa [10]) | Activity (Escherichia coli [11]) | also measured
OC(Cn1cncn1)Cn1c2ccccc2c2cc(Br)ccc21 (centres undefined) | Active | Active | Active | Active | Active | Active | Active | Active | Active | Active | Active | –
OC(Cn1ccnc1-c1ccccc1)Cn1c2ccccc2c2ccccc21 (centres undefined) | inactive | inactive | inactive | inactive | inactive | inactive | inactive | inactive | inactive | inactive | inactive | –
CC(C)(C)c1ccc2c(c1)c1cc(C(C)(C)C)ccc1n2CC(O)Cn1cncn1 (centres undefined) | Active | Active | Active | Active | Active | Active | Active | Active | Active | Active | Active | –
O=[N+]([O-])c1cn(CC(O)Cn2c3ccccc3c3ccccc32)cn1 (centres undefined) | Active | Active | Active | Active | Active | Active | Active | Active | Active | Active | Active | –
OC(Cn1cncn1)(Cn1cncn1)c1ccc(F)cc1F | – | – | – | – | – | – | – | – | – | – | – | Activity (Candida parapsilosis): Active; Activity (Aspergillus fumigatus): Active
OC(Cn1cncn1)Cn1c2ccccc2c2ccccc21 (centres undefined) | Active | Active | Active | Active | Active | Active | Active | Active | Active | Active | Active | –
Cc1nccn1CC(O)Cn1c2ccccc2c2ccccc21 (centres undefined) | Active | Active | Active | Active | Active | Active | Active | Active | Active | Active | Active | –
CCn1cc(C(=O)O)c(=O)c2cc(F)c(N3CCNCC3)cc21 [NORFLOXACIN] | – | – | Active | – | Active | – | – | – | – | – | Active | Ratio (Enterococcus faecalis [12]): 16
OC(Cn1cncn1)Cn1c2ccccc2c2ccc(Br)cc21 (centres undefined) | Active | Active | Active | Active | Active | Active | Active | Active | Active | Active | Active | –
OC(Cn1cncn1)Cn1c2ccc(Br)cc2c2cc(Br)ccc21 (centres undefined) | Active | Active | Active | Active | Active | Active | Active | Active | Active | Active | Active | –
OC(Cn1cncn1)Cn1c2ccc(Cl)cc2c2cc(Cl)ccc21 (centres undefined) | Active | Active | – | Active | Active | Active | Active | Active | Active | Active | Active | MIC (Enterococcus faecalis [3]): 2 µg/mL (≈ 5.54 µM); MIC (Candida parapsilosis; Lodderomyces parapsilosis, ATCC 22019, 24 h): 4 µg/mL (≈ 11.1 µM); MIC (Aspergillus fumigatus): 32 µg/mL (≈ 88.6 µM); MIC (Enterococcus faecalis [13]): 2 to 8 µg/mL (≈ 5.54 to 22.1 µM); Activity (Enterococcus faecalis [14]): >3 log10CFU/ml; Activity (Enterococcus faecalis [15]): Active; Activity (Escherichia coli [16]): Active; viability at 24 h, 128 ug/ml [17]: > 80%; Activity (DNA [18]): Active; Activity (DNA [19]): Active
OC(Cn1cncn1)Cn1c2ccccc2c2cc(I)ccc21 (centres undefined) | Active | Active | Active | Active | Active | Active | Active | Active | Active | Active | Active | –
Cc1ncc([N+](=O)[O-])n1CC(O)Cn1c2ccccc2c2ccccc21 (centres undefined) | Active | Active | Active | Active | Active | Active | Active | Active | Active | Active | Active | solubility [20]: Soluble; Activity (Staphylococcus aureus [21]): Active; Activity (Staphylococcus aureus [22]): Active; Activity (Enterococcus faecalis [23]): Active; Activity (Staphylococcus aureus [24]): Active; Activity (Staphylococcus aureus [25]): Active; Activity (Klebsiella pneumoniae [26]): Active; Activity (Escherichia coli [27]): Active; Activity (Acinetobacter baumannii [28]): Active; Activity (Pseudomonas aeruginosa [29]): Active; Activity (Pseudomonas aeruginosa [30]): Active; Activity (Escherichia coli [31]): Active
Cc1ncc([N+](=O)[O-])n1CC(O)Cn1c2ccc(Br)cc2c2cc(Br)ccc21 (centres undefined) | – | – | – | – | – | – | – | – | – | – | – | MIC (Pseudomonas aeruginosa [10]; ATCC 27853, 24 h): 32 µg/mL (≈ 63 µM)
